Shown are actives, neighbours in structure and some others; about 2.7% of the full set was active somewhere.
pPAFAH FP inh: inhibitors of human plasma PAF acetylhydrolase (pPAFAH). inhibition, % at 3.39 µM. recombinant pPAFAH, FP-rhodamine probe fluorescence polarization. hit rate 1.5% among 330,000;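 active means inhibition above the mean inhibition across the screen plus 3 SD, cut at about 25% in these data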;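 further: inhibitors block binding of the rhodamine activity-based probe so polarization drops; 0% = enzyme with DMSO and 100% = wells lacking pPAFAH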
Target sequence (Q13093 whole entry, looked up): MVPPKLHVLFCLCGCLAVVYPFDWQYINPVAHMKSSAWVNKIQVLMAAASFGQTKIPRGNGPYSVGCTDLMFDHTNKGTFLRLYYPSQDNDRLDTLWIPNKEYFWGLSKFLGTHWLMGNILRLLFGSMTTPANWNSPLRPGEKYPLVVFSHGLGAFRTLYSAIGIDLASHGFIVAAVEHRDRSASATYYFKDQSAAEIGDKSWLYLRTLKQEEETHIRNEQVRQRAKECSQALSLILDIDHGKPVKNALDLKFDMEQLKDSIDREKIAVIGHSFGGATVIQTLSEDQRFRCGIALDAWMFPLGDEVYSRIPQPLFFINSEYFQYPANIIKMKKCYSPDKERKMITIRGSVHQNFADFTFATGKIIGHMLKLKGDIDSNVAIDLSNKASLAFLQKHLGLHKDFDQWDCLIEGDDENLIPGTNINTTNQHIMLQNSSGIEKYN
PAFAH2 inh: PAFAH2 (human) inhibition | recombinant PAFAH2, FP-rhodamine activity probe, fluorescence polarization | inhibition, % at 3.39 µM | hit rate 0.99% among 340,000;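 active means inhibition above the mean over all tested compounds plus 3 SD, cut at about 30% in these data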;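 further: inhibitors block probe labeling of enzyme so polarization drops; 0% = enzyme with DMSO and 100% = wells lacking PAFAH2 protein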
ARFGAP1 inh: inhibits rat ARF GTPase activating protein 1; hit rate 0.26% among 360,000; AID 651572; inhibition, % at 16.5 µM; Arfgap1-stimulated ARF1 GTP hydrolysis, GDP FP detection; Q62848;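 active means inhibition above a per-plate limit, mean inhibition of low control wells plus 3 SD, cut at about 25% in these data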;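 further: 0% = DMSO wells with enzyme and 100% = wells lacking Arfgap1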
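Replicates: Single well per compound | Assay system: Truncated rat Arfgap1 GAP domain | Control set: No-Arfgap1 wells (100%) versus DMSO full-reaction wells (0%) | Times: Enzyme reaction 120 min at 25 °C after 20 min preincubation | Reagent: Human ARF1(Δ1-17)-GTP substrate | Measured by: Tracer-displacement fluorescence polarization with EDTA stop, 620/688 nm | Measure: Percent inhibition of Arfgap1-stimulated GTP hydrolysis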
PAFAH1B2 inh: blocks human PAF acetylhydrolase 1b catalytic subunit 2 | P68402 | recombinant PAFAH1B2, FP-rhodamine activity probe, fluorescence polarization | inhibition, % at 3.39 µM | hit rate 1.2% among 340,000 | AID 492953;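 active means inhibition above the mean of all tested compounds plus 3 SD, cut at about 24% in these data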;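 further: 0% = enzyme with DMSO and 100% = wells lacking PAFAH1B2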
ASAP1 GAP inh: ASAP1 ArfGAP inhibition; hit rate 0.19% among 360,000; Q9ULH1; AID 624377; ASAP1-stimulated ARF1 GTP hydrolysis, GDP FP detection; inhibition, % at 16.5 µM; in the data active means inhibition above about 25%;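 further: 0% = vehicle with enzyme and substrate and 100% = no enzyme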
PAFAH1B3 FP inh: PAFAH1B3 (human) inhibition | Q15102 | recombinant PAFAH1B3, FP-rhodamine probe, fluorescence polarization | inhibition, % at 3.39 µM | hit rate 0.28% among 340,000 | AID 492972;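 active means inhibition above the screen-wide average of all tested compounds plus 3 SD, cut at about 25% in these data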;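 further: 0% = enzyme with DMSO only and 100% = wells lacking PAFAH1B3 protein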
Target sequence (Q15102 whole entry, looked up): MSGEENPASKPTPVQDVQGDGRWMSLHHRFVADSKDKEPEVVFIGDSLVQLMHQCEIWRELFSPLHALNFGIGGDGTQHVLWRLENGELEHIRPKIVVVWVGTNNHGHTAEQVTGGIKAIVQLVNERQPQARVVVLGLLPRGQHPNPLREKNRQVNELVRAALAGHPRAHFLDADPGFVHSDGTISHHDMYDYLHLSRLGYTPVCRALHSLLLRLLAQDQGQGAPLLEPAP
Starred values were filed as active, the others as inactive; . = no result given; ! = a repeat was not active.

SMILES	pPAFAH FP inh	PAFAH2 inh	ARFGAP1 inh	PAFAH1B2 inh	ASAP1 GAP inh	PAFAH1B3 FP inh
CN(CCO)c1nc(N)c2c(N)nc3c(c2c1C#N)CC(=O)N3Cc1cccs1	16	6	-10	8	-10	10
Cc1c(Cl)cnc(NC(=O)COC(=O)c2ccc([N+](=O)[O-])s2)c1Cl	20	47*	-4	16	14	33*
CNC(=O)CS(=O)CC(=O)Nc1cc(OCCOC)c(Cl)cc1Cl (stereo not given)	30*	-1	6	4	1	3
C=CCNc1ccc2c(c1)OC[C@H](Cc1ccccc1)NS2(=O)=O	.	.	11	.	-10	.
CCOc1ccc(NS(=O)(=O)c2ccc(C(=O)NCCCN3CCOCC3)cc2)cc1	31*	-4	5	3	0	12
Cc1nc(-c2ccc(Br)cc2)ccc1C(=O)O	3	-4	-1	2	7	2
CC(=O)CN1C(=O)NC2(CCCc3ccccc32)C1=O (stereo not given)	3	7	8	1	-5	4
N#Cc1c(N(CCO)CCO)nc(N)c2c(N)nc3c(c12)CC(=O)N3Cc1cccs1	26*	12	.	8	.	12
O=[N+]([O-])c1ccc(N/N=C\c2cccn2-c2ccccc2)nc1	29*	-2	-1	6	2	0
O=C(OCc1c(Cl)cccc1Cl)c1cccnc1Cl	32*	5	6	-2	4	0
O=C1CSC(c2ccccc2)N1CCc1ccccc1 (stereo not given)	1	-9	9	9	-10	-4
Cc1[nH]c2ccccc2c1CC(=O)Nc1ccc(Oc2cccnc2)cc1	.	.	9	.	11	.
COCCCn1c(SCc2ccc(OC)cc2)nc2cc(OC)c(OC)cc2c1=N	25*	5	19	7	19	12
C[C@H]1CN([C@@H](C)CO)C(=O)c2cc(Br)cnc2O[C@H]1CN(C)C(=O)C1CCC1	.	.	0	.	-6	.
CCCCCCCCN1C(=O)[C@H](CC(=O)NCCc2ccccc2OC)C[C@@]2(C(=O)OC)CC(C)(C)CC=C12	.	.	-7	.	13	.
COc1ccccc1CC(=O)O/N=C(\N)Cc1cccc2ccccc12	-1	34*	2	3	1	-4
CC1(c2cccc(Br)c2)NC(=O)N(CC(=O)N2CCc3ccccc32)C1=O (stereo not given)	-1	-7	-2	-4	-1	1
Cc1ccc(SCC(=O)OCC(=O)Nc2ccc3[nH]c(=O)[nH]c3c2)cc1C	0	1	-4	2	-5	6
O=c1[nH]cnc2nn(C3OC(CO)C(O)C3O)nc12 (stereo not given)	.	.	6	.	6	.
CN(C)S(=O)(=O)c1cccc(NC(=S)NNC(=O)c2cc3ccccc3cc2O)c1	28*	15	0	8	17	7
Cc1ccc(S(=O)(=O)N2[C@@H](c3cccc(C)c3)C(C(=O)O)=C[C@H]2C(C)(C)C)cc1	1	5	0	31*	-5	0
O=C(Cc1c[nH]c2ccccc12)N1CCN(S(=O)(=O)c2ccc(Cl)cc2)CC1	.	0	5	22	15	0
C[C@H](CO)N1C[C@H](C)[C@@H](CN(C)C(=O)c2ccncc2)OCc2cn(nn2)CCCC1=O	.	.	7	.	7	.
CCOC(=O)/C(C#N)=C/c1cc(C)n(-c2ccc(C)cc2)c1C	26*	-5	3	-1	-9	6
O=C1NN(c2ccc(F)cc2)C(=O)/C1=C/c1cccs1	1	1	-3	5	7	5
SMILES	pPAFAH FP inh	PAFAH2 inh	ARFGAP1 inh	PAFAH1B2 inh	ASAP1 GAP inh	PAFAH1B3 FP inh
CC(=O)c1ccc(NC(=O)COC(=O)C2CC3C=CC2C3)cc1 (stereo not given)	6	20	-4	1	0	4
Cc1ccc(Sc2ccc(NC(=O)CCN3C(=O)NC4(CCCC4)C3=O)cc2)c(C)c1	32*	38*	3	7	13	2
O=C1CCCc2ccccc2N1	-1	-2	8	0	12	-6
C=CCc1cccc(/C=N/NC(=O)CNc2ccccc2OC)c1O	13	11	1	4	6	8
O=C(COC(=O)CCC1CCCC1)Nc1ccc(F)cc1	32*	27	7	12	9	-2
CN(Cc1nc(-c2cnccn2)no1)CC1(c2ccccc2)CC1(C)C (stereo not given)	5	-4	0	26*	6	9
Clc1cccc(Cc2c(-c3ccccc3)nc3c4ccccc4ccn23)c1	.	.	-4	.	0	.
Cn1cccc1C(=O)NC(=O)COC(=O)c1ccc(S(C)(=O)=O)cc1	2	-1	7	2	1	8
C=CCCC1CN(Cc2ccc(OC)cc2)S(=O)(=O)c2c(cccc2N2CCCC2)O1 (stereo not given)	.	.	-11	.	1	.
O=C(N[C@H](C(=O)N1CCC[C@H]1C(=O)NCCc1ccccc1Cl)c1ccccc1)c1ccco1	.	.	-8	.	-7	.
Cc1c(CCC(=O)O)c(=O)oc2cc(OCc3ccccc3Br)ccc12	33*	-10	7	8	11	11
CCC(=O)N(C)C[C@H]1Oc2ncc(C#Cc3ccncc3)cc2C(=O)N([C@@H](C)CO)C[C@@H]1C	.	.	0	.	-8	.
C[C@H](NC(=O)OCc1ccccc1)C(=O)N[C@@H](Cc1c[nH]c2ccccc12)C(=O)O	0	2	0	25*	-18	0
Cc1ccc(Nc2c([N+](=O)[O-])c(=O)oc3ccccc23)cc1	4	1	5	-2	-1	12
COCCN(C(=O)CC(C)(C)C)c1nnc(-c2cccnc2)s1	-1	2	0	1	3	2
O=C(O)c1cccc(S(=O)(=O)Nc2ccc(N3CCCCC3)cc2)c1	27*	-2	3	5	-14	16
COC(=O)C1CCN(C2CN(Cc3cn(Cc4ccc(C(F)(F)F)cc4)nn3)S(=O)(=O)C2)CC1 (stereo not given)	.	.	0	.	-3	.
COc1ccc(Nc2nc3ccccc3c(=O)[nH]2)cc1	-5	0	4	6	-5	1
CCOC(=O)C(CC(=O)O)=C(c1ccccc1)c1ccccc1	2	5	-3	32*	-2	8
C=CCn1c(SCC(=O)c2cccs2)nc2sc(C)cc2c1=O	25*	1	-10	0	0	4
Cc1c(O)cc2c(c1O)C(=O)CC(c1ccc(O)cc1)O2 (stereo not given)	32*	5	1	4	14	15
Cc1cc(C)c(-n2c(C)cc(/C=C3/NC(=O)NC3=O)c2C)c(C)c1	27*	.	-10	.	11	.
CCc1ccccc1NC(=O)CN1CCN(CC(=O)Nc2ccc3c(c2)OC2(CCCCC2)O3)CC1	.	-7	2	-1	-2	2
CC(C)CNc1cccc2c1S(=O)(=O)N(Cc1cccc(F)c1)[C@@H](C)[C@H](c1ccccc1)O2	.	.	9	.	0	.

High-throughput results from PubChem.
